System: MS2 coat protein
Test: apparent Kd, MS2 coat protein; higher = weaker binding; RNA-MaP array; FMN 200 µM where present
Summary of the method: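 Stalled E. coli RNA polymerase transcribed each design on Illumina sequencing-chip clusters. The clusters were titrated with SNAP-549-labelled MS2 coat protein, starting at 0.7 or 1.5 nM and doubling up to 3 µM, first without ligand and then with constant ligand, in 100 mM Tris-HCl pH 7.5, 80 mM KCl, 4 mM MgCl2, BSA, DTT, yeast tRNA and Tween-20. Green signal was normalised to red-channel RNA signal and to the control-cluster median Fmax. The apparent Kd is the median of filtered binding-curve fits made for each cluster.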

[1] = designed as: OFF switch for flavin mononucleotide, no ligand
[2] = ligand present: flavin mononucleotide, designed as: OFF switch for flavin mononucleotide
[3] = designed as: ON switch for flavin mononucleotide, no ligand
[4] = ligand present: flavin mononucleotide, designed as: ON switch for flavin mononucleotide

| Sequence | apparent Kd [1] | apparent Kd [2] | apparent Kd [3] | apparent Kd [4] |
| --- | --- | --- | --- | --- |
| UCGAUGCUAGGAUAUACUAAUACAACUACUGUAGUGUCUUCACAUGAGGAUCACCCAUGUAGAAGGAGCAUAUA | 0.0263 µM | 0.0203 µM |  |  |
| UCGAUGUAAGAGAAGGAGGACUUCAUGAGGAUCACCCAUGUGUUAGUACUUAGGAUAUUUGACAACAUGAGGAUCACCCAUGUC |  |  | 0.0643 µM | 0.0616 µM |
| UCGGCCGCCGUGAGGAUAUGCCCGCGCGCCCGCGGGCAGAAGGCACAUGAGGAUCACCCAUGUCCCGCGGCAUU | 0.0162 µM | 0.0351 µM |  |  |
| UCGGCGCGAGGAUAUACGGUUGCUUGGUAGGGUCGUGGCGUACAUGAGGAUCACCCAUGUAGAAGGCGCGCCGC |  | 0.0603 µM |  |  |
| UCGGCGCGAGGAUAUGCGGCUGGUGCUUCGGGCUCUGGCGUACAUGAGGAUCACCCAUGUAGAAGGCGCGCCGC | 0.0131 µM | 0.0143 µM |  |  |
| UCGGCGCGAGGAUAUGCGGUUCCUCCCUCGGGCCGGAGCGUACAUGAGGAUCACCCAUGUAGAAGGCGCGCCGC | 0.0139 µM | 0.0151 µM |  |  |
| UCGUUUAUACAAGGAUAUCAAUUAUAGCUAAAUUCAACAUGAGGAUCACCCAUGUAACUAUGGAGUGAGAAGGUGUAAUGACUU |  |  | 0.514 µM | 0.302 µM |
| UCUACAUAAAUUCAUCAAUACAGAAAGGAUAUGAGAUACAUGAGGAUCACCCAUGUGCAUGUGAAUUAGAAGGUUCAAUUAACU | 0.0144 µM | 0.0111 µM |  |  |
| UCUGCCGCCGUGAGGAUAUGCCCGCGCGCACGCGGGCAGAAGGCACAUGAGGAUCACCCAUGUCCCGCGGUUUU | 0.0176 µM | 0.0381 µM |  |  |
| UCUUAUUGCAAGGAUAUGCAAAUUAUUUUUUAAGCAGAAGGUGCAACAUGAGGAUCACCCAUGUUUCCGGGAAA | 0.0194 µM | 0.111 µM |  |  |
| UGAACUAUGUAGAAGGCCCACAUUUAUAUGUAGGGAGGAUAUACAUGAGGAUCACCCAUGUAAAGAGCAAGAGGAUUUGACAGA | 0.0107 µM | 0.0196 µM |  |  |
| UGAAGAAAGUAGAAGGUAGUCUUAAAAUAGGACUAAGGAUAUACAUGAGGAUCACCCAUGUACUCCUUUAAUAUCUUUGAAAUA | 0.0055 µM | 0.00542 µM |  |  |
| UGAAUGGCAGGAUAUACAUGAGGAUCACCCAUGUUGCUGCUCUAUAUGCCGUCCUUGAGUAGAAGGGUCAUUUA | 0.0192 µM | 0.0325 µM |  |  |
| UGAAUGUGAGGAUAUGGUGAGUAGUGCCAGAGCGCUGCUCACCAGAAGGCACAUGAGGAUCACCCAUGUACUUG | 0.0643 µM | 0.179 µM |  |  |
| UGACCACAUGAGGAUCACCCAUGUGAGGAUAUCAGAAUACGGCAUCGGGCCGUACUUUUGAGAAGGCACAUAAA | 0.0241 µM | 0.0652 µM |  |  |
| UGACGAGUAGGAUAUUGGACUUGCGACAUGAGGAUCACCCAUGUGACGUCAACGUGGCACCAAGAAGGGCUACGUC | 0.0681 µM | 0.0469 µM |  |  |
| UGACGGAGCUGAGGAUAUAACAUGAGGAUCACCCAUGUAAGUCUCCAGGAAACUGGAGACAAUAGUUAGAAGGCAGCUCCGUCA | 0.0146 µM | 0.0194 µM |  |  |
| UGAGCAAGAGGAUAUACAAGGCGUGCGUGAGCACGAGGUUUACAUGAGGAUCACCCAUGUAGAAGGCUUGUUCU | 0.0163 µM | 0.0344 µM |  |  |
| UGAGCCUCGUGAGGAUAUACAUGAGGAUCACCCAUGUAAUAAAGUGAACGGAGGUAACUCCGAAUGUAGAAGGCACGAGGCUCA | 0.0381 µM | 0.306 µM |  |  |
| UGAGCCUCGUGAGGAUAUACAUGAGGAUCACCCAUGUAAUAAAGUGAGCGGAGGAAACUCCGAAUGUAGAAGGCACGAGGCUCA | 0.026 µM | 0.186 µM |  |  |
| UGAGUAGCGUAACAACGCACAUGAGGAUCACCCAUGUCUACACAGGAUAUGCGACGCUCCAGUUAGCAGAAGGGUGAACUCAAA |  |  | 0.0787 µM | 0.138 µM |
| UGAUAACAUGUAGGAUAUCCAGCAUUGACCAUCGGAGAAGGACAUGAGGAUCACCCAUGUACCGAUACAAUGGGAUAAUGGAAU | 0.0155 µM | 0.0172 µM |  |  |
| UGAUAACAUGUAGGAUAUGCAGCAUUGACCACUGCAGAAGGACAUGAGGAUCACCCAUGUAGCCGUACUAUGGGAUCACGCAAU | 0.0477 µM | 0.232 µM |  |  |
| UGAUAGCACAGAGGAUAUGCGUAGUGUUAUCACUACAUGAGGAUCACCCAUGUAGAAGGCUGUGCUAUCUAAGUCGGAAACGAC | 0.00633 µM | 0.00744 µM |  |  |
| UGAUAGGACAGAGGAUAUACGGAUAGGAUCUACUAUCUUUCUCAAAUAACAUGAGGAUCACCCAUGUAGAAGGCUGUCCUAUCU | 0.0232 µM | 0.119 µM |  |  |
| UGAUCGAGAGAUCUUAGAUUCUGGUAGGAUAUACAUUAUGUUAAAAUUACAUGAGGAUCACCCAUGUAGAAGGACUAGAGUCUA | 0.00613 µM | 0.00912 µM |  |  |
| UGCAUGCUAGGAUAUACGGGACAUUAGGGUUCGUUGUAUGGACAUGAGGAUCACCCAUGUAGAAGGAGCGUGCU | 0.0274 µM | 0.112 µM |  |  |
| UGCAUGGUAGGAUAUACGGAACAUUAGGGUUUGUUGUGUGGACAUGAGGAUCACCCAUGUAGAAGGGCCGUGCU | 0.0455 µM | 0.0786 µM |  |  |

| Sequence | apparent Kd [1] | apparent Kd [2] | apparent Kd [3] | apparent Kd [4] |
| --- | --- | --- | --- | --- |
| UGCCAGUUAGGAUAUGACUCGACAGACAUGAGGAUCACCCAUGUCCGAGUGUGUGUUUUUUCAGAAGGGACGGCCC | 0.0251 µM | 0.0304 µM |  |  |
| UGCCCAAAUGGGCCGUGGCAGCGUGAGGAUAUGGGUUGGAUACAUGAGGAUCACCCAUGUUCCUCCUAGAAGGCACUUGUAACC |  |  | 0.183 µM | 0.0415 µM |
| UGCCUGAGUCGAGGAUAUUAUGGAUCAAUUAAUACAUGAGGAUCACCCAUGUAAUUAAUUUAACAUGAGAAGGCGACUCAGGCU |  |  | 0.0113 µM | 0.00851 µM |
| UGCCUGAGUCGAGGAUAUUAUGGAUCCUUUAAUACAUGAGGAUCACCCAUGUAAUUAAUUAUACAUGAGAAGGCGACUCAGGCU |  |  | 0.0888 µM | 0.0125 µM |
| UGCGAACAGGCUAACAUGAGGAUCACCCAUGUGGACUCAUGGUAGGAUAUCGGGAAGGAGGAAACCGAGAAGGGCCGGUGAGCG |  |  | 0.197 µM | 0.065 µM |
| UGCGAACAGGCUAACAUGAGGAUCACCCAUGUGGACUCAUGGUAGGAUAUCGGGAAGGAGGAAACCGAGAAGGGCCGGUGAGCU |  |  | 0.217 µM | 0.15 µM |
| UGCGCCUGCGAGAAGGCACAGAUCCAGCUCUUGACAUGAGGAUCACCCAUGUGAGGAUAUCGCAGGCGCGAAUUGGGACAAUCU | 0.0128 µM | 0.0741 µM |  |  |
| UGCGCUGAGGGAGGAUAUGACAUGAGGAUCACCCAUGUGAUAGGUUUCUUGUCAGAAGGCCCGCGUGUACCGAAUUAGGUUCGC | 0.0556 µM | 0.404 µM |  |  |
| UGCUACGUUUCGUAGCAGCUAGGUGAGGAUAUUCAAUUUUUCACAUGAGGAUCACCCAUGUAUGUGAAGAAGGCGCCUAGAAAG |  |  | 0.0123 µM | 0.00526 µM |
| UGCUAGUGAGGAUAUGCUGGAAUAAAGAUUUGACGUGGCGAACAUGAGGAUCACCCAUGUAGAAGGCACAAUAC | 0.0128 µM | 0.0157 µM |  |  |
| UGGAAACAUGAGGAUCACCCAUGUAAAAGGUGGUUAGGAUAUGCAAAACGGAAAACGAAAGCAGAAGGGACAAAAA |  |  | 0.412 µM | 0.302 µM |
| UGGAGGUCAGGAUAUGCAUGGCGGGACUUGCGUCGUGGCGUGCAGAAGGGACAUGAGGAUCACCCAUGUGGAGA | 0.0886 µM | 0.112 µM |  |  |
| UGGAUCAUCGGAGGAUAUCAUGUAAAUACAUGAGGAUCACCCAUGUCGAUGGAGACAUCGGAGAUUGAGAAGGCCGAUGAUCCU |  |  | 0.437 µM | 0.0257 µM |
| UGGAUCAUGGGAGGAUAUCCUCAAGAGACAUGAGGAUCACCCAUGUAUUAUAAGCCUAAUGGCAUGGAGAAGGCCCAUGAUCCU |  |  | 0.377 µM | 0.054 µM |
| UGGCACUAGGGAGGAUAUGGGAAGAUACAUGAGGAUCACCCAUGUUUAAGAAUGCCGAGAGGCAACUAGAAGGCCCUAGUACCU |  |  | 0.486 µM | 0.0193 µM |
| UGGCCCGCCGGAGGAUAUCUACUCUGUGGUGCACUGCGUUUGCAAUACAUGAGGAUCACCCAUGUAGAGAAGGCCGAGGGCACA |  | 0.0669 µM |  |  |
| UGGCGCAACAGAGGAUAUGCAUAGGCUGCCUUACAUGAGGAUCACCCAUGUGCAGAAGGCUGUUGCCAUUACAAGCGCACUAAU | 0.118 µM | 0.402 µM |  |  |
| UGGCUACAUGAGGAUCACCCAUGUCAGGAUAUGCCGUUGGAUUGACUUCGUCGUUCGGGUAGAAGGGACUGCGU | 0.0433 µM | 0.0549 µM |  |  |
| UGGGCGAGCCCAGUACUCACACAUGAGGAUCACCCAUGUGACGAGGAUAUAGACAGCGAUGCGUACUAGAAGGCGUCACGGUAA | 0.011 µM | 0.0462 µM |  |  |
| UGGGCUACCACAGGAUAUGCUACAUGAGGAUCACCCAUGUAAAGAAAAUCGGCAGAAGGGUGGUUAGUGCAGCAUGAAGGAGCC |  |  | 0.0289 µM | 0.0108 µM |
| UGGGUAAAUGUAGGAUAUUUAUAUUAAUAAUAUGGAGAAGGACAUGAGGAUCACCCAUGUACAGGGAAUUACCCAUUUCCUCUC | 0.94 µM | 0.877 µM |  |  |
| UGGGUAAGUGUAGGAUAUUUAUAUUAAUAGUAUGGAGAAGGACAUGAGGAUCACCCAUGUACAGGGAGUUACCCAUUUCCUCUC | 0.778 µM | 1.2 µM |  |  |
| UGGGUCCCAGUCAGGAUAUCGUGCUUUUACAUGCACGAGAAGGGACAUGAGGAUCACCCAUGUCAAGGCGGUCA | 0.102 µM | 0.33 µM |  |  |
| UGGUACAUCGGAGGAUAUCAUGUAAAUACAUGAGGAUCACCCAUGUCGAUGGAGACAUCGGAGAUUGAGAAGGCCGAUGUACCU |  |  | 0.48 µM | 0.0234 µM |
| UGGUACAUGGGAGGAUAUCAUGAACUUACAUGAGGAUCACCCAUGUCGAUGGAGACAUCGGAGAUUGAGAAGGCCCAUGUACCU |  |  | 0.0776 µM | 0.0224 µM |
| UGGUACAUGGGAGGAUAUGGGAAGUUAACAUGAGGAUCACCCAUGUUAUGCCGAAAGGCAAAGAACUAGAAGGCCCAUGUACCU |  |  | 0.0167 µM | 0.0161 µM |
| UGGUACAUGGGAGGAUAUGGGUUGAUAACAUGAGGAUCACCCAUGUUAAAUAUGCCUAAUGGCAACUAGAAGGCCCAUGUACCU |  |  | 0.377 µM | 0.0408 µM |

Reference: the EternaBench riboswitch data
